In ChEMBL document CHEMBL2203045, “Development of 5-nitrothiazole derivatives: identification of leads against both replicative and latent Mycobacterium tuberculosis” (Bioorg Med Chem Lett, 2012):
Converted amounts (≈) assume the structure as drawn. The source made the active and inactive calls. The calls are words filed in the database; no cut-off is given here.

How the values were obtained:
[1] = tested on: Mycobacterium tuberculosis; assay: Ratio of nitazoxanide MIC to compound MIC for log phase culture of Mycobacterium tuberculosis H37Rv ATCC 27294; assay type: functional
[2] = Cytotoxicity against HEK293T cells assessed as cellular growth at 25 uM by MTT assay; assay type: cell-based, HEK-293T; details: human, read-out: Activity
Method in brief: (§1)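 HEK293T cells were exposed to compound at 25 and 100 and read out by MTT assay.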

[3] = tested on: Mycobacterium tuberculosis; assay: Antitubercular activity against log phase culture of Mycobacterium tuberculosis H37Rv ATCC 27294 by agar dilution method; assay type: functional
Method in brief: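 H37Rv (ATCC27294) was tested by agar dilution, with the compound serially diluted from 50 to 0.78 in duplicate. MIC was taken as the lowest concentration giving complete growth inhibition.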

[4] = Cytotoxicity against HEK293T cells assessed as cellular growth at 100 uM by MTT assay; assay type: cell-based, HEK-293T; details: human, read-out: Activity; method in brief: as §1
[5] = tested on: Mycobacterium tuberculosis; assay: Antitubercular activity against non-culturable Mycobacterium tuberculosis assessed as log reduction in dormant cell viability at 10 ug/mL measured for 7 days by MPN assay relative to control; assay type: functional
Method in brief: (§2)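 Bacilli were grown in potassium-deficient Sauton's medium with ADC and 0.05% Tween-80 at 37 °C and 200 rpm. Dormancy was confirmed by failure to form colonies on agar-solidified Sauton's. Non-culturable cells were washed and exposed to compound for 7 days, then resuscitated in liquid Sauton's alongside untreated cells. Recovered cell concentration was estimated by Most Probable Number assay with statistical treatment.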

[6] = tested on: Mycobacterium tuberculosis; assay: Antitubercular activity against non-culturable Mycobacterium tuberculosis assessed as reduction in dormant cell viability at 10 ug/mL measured for 7 days by MPN assay; assay type: functional, organism-based; method in brief: as §2
[7] = Therapeutic index, ratio of cytotoxicity against HEK293T cells to MIC for log phase culture of Mycobacterium tuberculosis H37Rv ATCC 27294; assay type: cell-based, HEK-293T; details: human, read-out: TI

SMILES	Ratio [1]	viability at 25 µM [2] [%]	MIC [3] [µM]	viability at 100 µM [4] [%]	FC [5]	Activity [6]	selectivity ratio [7]
COc1ccc(OC(C)=O)c(C(=O)Nc2ncc([N+](=O)[O-])s2)c1	2.19	100	74.1 (≈ 25 µg/mL)	94.1			
CC(=O)Oc1ccccc1C(=O)Nc1ncc([N+](=O)[O-])s1 [NITAZOXANIDE]			163 (≈ 50 µg/mL)				
CC(=O)Oc1cc(Cl)ccc1C(=O)Nc1ncc([N+](=O)[O-])s1	4.4	100	36.6 (≈ 12.5 µg/mL)	83.5			
CC(C)c1cc(C(=O)Nc2ncc([N+](=O)[O-])s2)c(OC(=O)c2ccccc2)c(C(C)C)c1			> 110				
O=C(Nc1nc2ccc([N+](=O)[O-])cc2s1)c1ccc([N+](=O)[O-])o1		100	150 (≈ 50 µg/mL)	43.3	1		
O=C(Oc1c(C(=O)Nc2ncc([N+](=O)[O-])s2)cc([N+](=O)[O-])cc1[N+](=O)[O-])c1ccccc1			> 109				
COc1ccc(OC(=O)c2ccccc2)c(C(=O)Nc2ncc([N+](=O)[O-])s2)c1		100	15.6 (≈ 6.25 µg/mL)	67.6			
O=C(Nc1ncc([N+](=O)[O-])s1)c1ccc(-c2ccc(Br)cc2)o1		89.1	31.7 (≈ 12.5 µg/mL)	70.3			
CC(C)c1cc(C(=O)Nc2ncc([N+](=O)[O-])s2)c(O)c(C(C)C)c1		29.4	17.9 (≈ 6.25 µg/mL)	7.1			
NNC(=O)c1ccncc1 [ISONIAZID]			0.72 (≈ 0.0987 µg/mL)			Active	
COc1ccc(O)c(C(=O)Nc2ncc([N+](=O)[O-])s2)c1		100	84.7 (≈ 25 µg/mL)	100			
O=C(Nc1ncc([N+](=O)[O-])s1)c1ccc(Cl)cc1O			> 167				
O=C(Nc1ncc([N+](=O)[O-])s1)c1ccc([N+](=O)[O-])o1	29	87.4	5.48 (≈ 1.56 µg/mL)	67.3	1		> 20
CC(=O)Oc1c(Cl)cc(Cl)cc1C(=O)Nc1ncc([N+](=O)[O-])s1	2.44	100	66.5 (≈ 25 µg/mL)	95.1			
CC(=O)Oc1ccc(Cl)cc1C(=O)Nc1ncc([N+](=O)[O-])s1	8.9	59.5	18.3 (≈ 6.25 µg/mL)	31.1			
O=C(Nc1ncc([N+](=O)[O-])s1)c1cccs1 [TENONITROZOLE]		100	24.5 (≈ 6.25 µg/mL)	93.4			
O=C(Nc1ncc([N+](=O)[O-])s1)c1ccco1			206 (≈ 49.2 µg/mL)				
O=C(Nc1ncc([N+](=O)[O-])s1)c1ccc(-c2ccc([N+](=O)[O-])cc2)o1		88.4	17.3 (≈ 6.25 µg/mL)	79.2			
O=C(Nc1ncc([N+](=O)[O-])s1)c1cc(Cl)ccc1O		100	20.9 (≈ 6.25 µg/mL)	63			
Cc1ccc(-c2ccc(C(=O)Nc3ncc([N+](=O)[O-])s3)o2)cc1		94.1	19 (≈ 6.25 µg/mL)	91.5			
O=C(Oc1cc(Cl)ccc1C(=O)Nc1ncc([N+](=O)[O-])s1)c1ccccc1			> 124				
O=C(Nc1ncc([N+](=O)[O-])s1)c1cc(Cl)cc(Cl)c1O		100	74.8 (≈ 25 µg/mL)	23.5			
CC(=O)Oc1c(C(=O)Nc2ncc([N+](=O)[O-])s2)cc(C(C)C)cc1C(C)C	2.54	45.9	63.9 (≈ 25 µg/mL)	20.6			
O=C(Oc1c(Cl)cc(Cl)cc1C(=O)Nc1ncc([N+](=O)[O-])s1)c1ccccc1		100	28.5 (≈ 12.5 µg/mL)	61.6			
O=C(Nc1ncc([N+](=O)[O-])s1)c1ccc([N+](=O)[O-])s1		100	20.8 (≈ 6.25 µg/mL)	35.9			
O=C(Oc1ccc(Cl)cc1C(=O)Nc1ncc([N+](=O)[O-])s1)c1ccccc1		72.2	15.5 (≈ 6.25 µg/mL)	23.7			
O=C(Nc1ncc([N+](=O)[O-])s1)c1ccc(-c2ccc(Cl)cc2)o1		75	17.9 (≈ 6.25 µg/mL)	74.1			
CO[C@H]1/C=C/O[C@@]2(C)Oc3c(C)c(O)c4c(O)c(c(/C=N/N5CCN(C)CC5)c(O)c4c3C2=O)NC(=O)/C(C)=C\C=C\[C@H](C)[C@H](O)[C@@H](C)[C@@H](O)[C@@H](C)[C@H](OC(C)=O)[C@@H]1C [RIFAMPIN]			0.48 (≈ 0.395 µg/mL)			Active	
COOc1ccc(-c2ccc(C(=O)Nc3ncc([N+](=O)[O-])s3)o2)cc1		100	72.4 (≈ 26.2 µg/mL)	95.7			
